Compounds with a hit are over-represented: about 3.2% of the library has one in this group of screens.
MEKK2 mut-MEK5: signal of MEK5 binding to mutant human MEKK2 PB1 domain; bead flow cytometry, Alexa488-MEK5 binding to MEKK2 mutant; percent response, % at 10 µM; hit rate 0.35% among 290,000; AID 1530; in the data active = percent response above about 24%, passing the limit was not always enough
UBC13 inh: human UBC13 polyubiquitination inhibition; UBC13 polyubiquitin chain formation, TR-FRET; inhibition, % at 20 µM; hit rate 0.47% among 330,000; in the data active = inhibition above about 45%, passing the limit was not always enough
MEKK3 PB1 HTS: MEKK3-MEK5 PB1 interaction, increase or decrease. AID 1529. Q99759. bead-based flow cytometry, Alexa488-MEK5 binding to MEKK3; actives lie on both sides; 0 = blocked by unlabeled MEK5, 100 = vehicle. binding response (% of control), % at 10 µM. hit rate 1.4% among 290,000;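 active = binding response more than 3 SD above or below the average of its plate-row segment, actives on both sides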;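 also: Alexa488 bead fluorescence after subtracting the streptavidin-only scavenger bead signal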
MEKK2 WT-MEK5: raises or lowers MEK5 binding to wildtype human MEKK2 PB1 domain. Q9Y2U5. bead flow cytometry, Alexa488-MEK5 binding to MEKK2 WT; actives lie on both sides. binding response (% of control), % at 10 µM. hit rate 1.1% among 290,000. AID 1531; in the data active = binding response below about 67% or above about 130%
Pemphigus Ab inh: inhibitors of pemphigus antibody binding to human desmoglein-3; P32926; hit rate 0.48% among 310,000; AID 588358; DSG3-coupled beads, scFv-anti-DSG3-GFP binding, flow cytometry; hits give low values; binding (percent of control), % at 10 µM;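 active = binding more than 3 SD below its plate's average and above zero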;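 also: hits lower antibody fragment binding to DSG3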
Apaf-1 inh: inhibitors of human Apaf-1 apoptosome | inhibition, % at 20 µM | AID 489030 | reconstituted apoptosome caspase-3 activity, DEVD-Rh110 fluorescence | hit rate 0.71% among 330,000 | O14727; active = inhibition of at least 40% at 20 µM;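 also: plate controls were DMSO wells for no effect and DEVD-CHO caspase inhibitor wells for full effect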
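Medium: Hepes buffer, pH 7.5 / System: biochemical Apaf-1 apoptosome reconstitution / Measured by: Rh110 fluorescence, excitation 480 nm, emission 540 nm / Times: compound with Apaf-1, dATP, procaspase-3 30 min, then 50 min reaction, room temperature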
MEKK2wt confirm: raises or lowers MEK5 binding to wildtype human MEKK2, retest. bead flow cytometry, Alexa488-MEK5 binding to MEKK2 WT; actives lie on both sides. hit rate 2.4% among 5,900. binding response (% of control), % at 10 µM. shares compounds with MEKK3 PB1 HTS; in the data active = binding response below about 16% or above about 210%; inactive = in between
MEKK2mut-MEK5: signal of MEK5 binding to mutant human MEKK2, retest; AID 1893; bead flow cytometry, Alexa488-MEK5 binding to MEKK2 mutant; hit rate 2% among 5,900; percent response, % at 10 µM; shares compounds with MEKK3 PB1 HTS; in the data active = percent response mostly above about 71%, no sharp cut-off; inactive = mostly below about 38%;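 also: higher means compound restores mutant binding toward wildtype level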
MEKK3-MEK5 inh: MEKK3-MEK5 PB1 inhibition, single concentration confirmation. AID 1894. hit rate 1.8% among 5,900. binding response (% of control), % at 10 µM. bead flow cytometry, Alexa488-MEK5 binding to MEKK3; hits give low values. shares compounds with MEKK3 PB1 HTS;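 active = binding response below 72% of control, or above a set upper limit, though filed actives all read lower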;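 also: 100% = DMSO only wells and 0% = binding blocked by excess unlabeled MEK5; lower values mean stronger disruption of MEK5 binding to MEKK3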
Starred values were filed as active, the others as inactive; ? = inconclusive; . = not tested or not shown; [ ] = remark or other dose.

SMILES	MEKK2 mut-MEK5	UBC13 inh	MEKK3 PB1 HTS	MEKK2 WT-MEK5	Pemphigus Ab inh	Apaf-1 inh	MEKK2wt confirm	MEKK2mut-MEK5	MEKK3-MEK5 inh
COCCNC(=O)C(c1ccccc1)N(C(=O)Cn1nnc2ccccc21)c1cccnc1 (stereo unspecified)	10	-3	108	110	101	2	.	.	.
Cc1ccnc2nc(C(=O)OCC(=O)N(CC(C)C)C3CCS(=O)(=O)C3)nn12 (stereo unspecified)	.	0	.	.	106	-4	.	.	.
N/C(COc1cc(Cl)cc(Cl)c1)=N\O	25	-6	135*	115	119	-7	105	-2	107
Cc1cc(C)nc(NC(=O)Nc2ccc3c(c2)OCO3)c1	-4	-10	100	92	81	9	.	.	.
COc1cc(NC(=O)COC(=O)CNS(=O)(=O)c2ccc(F)c(F)c2F)cc(OC)c1	-2	6	101	101	.	-1	.	.	.
Cc1nc2c3cc(F)ccc3n(Cc3ccc(F)cc3)c2s1	0	-5	144*	111	89	5	93	-5	96
CC(=O)NC12CC3CC(C1)CC(C(=O)N(C)Cc1cccc(Cl)c1Cl)(C3)C2	2	-3	99	100	103	14	.	.	.
CC1=C(C(=O)OCCOc2ccccc2)C(c2coc3ccccc3c2=O)C2=C(CCCC2=O)N1 (stereo unspecified)	-2	-2	69*[inhibitor]	81	101	-16	103	-4	101
Cc1csc2c(NCCCN3CCOCC3)ncnc12	27	-6	137*	136	121	-3	104	3	104
CCc1ccc(/C=C(\C#N)C(=O)NC2CCS(=O)(=O)C2)cc1 (stereo unspecified)	.	-7	.	.	119	0	.	.	.
C(=N\Nc1nc(-c2ccccc2)cs1)/c1ccncc1	-4	10	100	93	97	12	.	.	.
O=C(O)c1cc2c(ccc3ccccc32)oc1=O	-2	6	98	95	96	-1	.	.	.
O=C(N/N=C/c1cccc2ccccc12)c1cccc(F)c1	6	-16	109	107	107	38	.	.	.
Cc1ccc(Oc2cc([N+](=O)[O-])cc3c2C(=O)Nc2ccccc2O3)cc1	-2	-10	130*	94	102	9	95	-4	100
CN(C)CCN(C(=O)CCc1ccccc1)c1nc2c(F)cc(F)cc2s1	3	11	104	130	103	19	.	.	.
COc1ccc(CCNC(=O)CCc2cn(C)c3ccccc23)c(OC)c1OC	27*	10	120	117	89	4	103	3	103
O=C(NCCSc1ccccc1)c1ccccc1Cl	1	4	156*	110	107	11	102	-2	104
Cc1oc(-c2cccs2)nc1CNC[C@H]1O[C@@H](n2cnc3c(N)ncnc32)[C@H](O)[C@@H]1O	.	7	.	.	95	-7	.	.	.
CCOCc1c(C(=O)N2CCN(CC(=O)Nc3ccc(F)cc3)CC2)oc2ccccc12	.	-1	.	.	?	6	.	.	.
CC(C)(C)NC(=O)COC(=O)CNC(=O)c1cc(Cl)cc([N+](=O)[O-])c1	0	-8	131*	106	91	-1	92	-8	89
CC(=O)N=c1c(C#N)cc2c(=O)n3ccccc3nc2n1Cc1ccccc1	1	-4	135*	105	98	8	114	14	91
Cc1ccc(-n2nc(C)c3c(C(=O)OCC(=O)N(C)C4CCS(=O)(=O)C4)cc(-c4ccccc4)nc32)cc1 (stereo unspecified)	-3	16	92	91	83	11	.	.	.
COc1ccc(-[n+]2c(C)cc(/C=C3\Sc4ccccc4N3C)cc2C)cc1	-5	-74	71*[inhibitor]	29*[inhibitor]	139	18	61	-22	88
CCOc1ccc(/C=C2\SC(=S)N(Nc3ccccc3)C2=O)cc1OC	-2	-11	128*	66	93	7	65	-16	93
COCCCNCCCCOc1ccc(OCc2ccccc2)cc1	-2	9	85	106	100	6	.	.	.
SMILES	MEKK2 mut-MEK5	UBC13 inh	MEKK3 PB1 HTS	MEKK2 WT-MEK5	Pemphigus Ab inh	Apaf-1 inh	MEKK2wt confirm	MEKK2mut-MEK5	MEKK3-MEK5 inh
COc1cccc(NC(=O)COC(=O)CCC(=O)c2cccs2)c1	.	-15	.	.	105	-1	.	.	.
O=C(O)c1cccc(N2C(=O)c3ccc(Oc4ccc(Cl)cc4)cc3C2=O)c1	-2	-10	98	98	103	0	.	.	.
Cc1ccc(S(=O)(=O)NCc2ccc(C(=O)NCCCN3CCC(Cc4ccccc4)CC3)cc2)cc1	40	37	106	161*	102	15	173	29	105
S=C(Nc1ccc2nsnc2c1)N1CCCCC1	-1	.	104	101	97	.	.	.	.
CC1(C)CC(=O)C([N+](=O)[O-])=C(NCCCC(=O)O)C1	-1	-6	64*[inhibitor]	97	100	-5	98	-3	100
O=C(Cn1c(=O)n(-c2ccccc2)c(=O)c2oc3ccccc3c21)Nc1ccccc1	0	-3	131*	103	130	1	106	4	102
CC12CC3(C)CC(C)(C1)CC(C(=O)Nc1nn[nH]n1)(C2)C3	-14	-5	81*[inhibitor]	87	84	11	91	-4	99
COc1ccc(S(=O)(=O)NCc2cc(=O)n(C)c(=O)n2C)cc1C	-1	-3	96	95	102	-3	.	.	.
CC(=O)Nc1ccc(-c2cc(C(=O)O)c3ccccc3n2)cc1	-40	18	58*[inhibitor]	61*[inhibitor]	89	-19	106	-1	103
Cc1ccc2oc(=O)c3cc(C(=O)NCCCN4CCCCCC4)sc3c2c1	7	15	102	132	108	26	.	.	.
COc1ccc2oc(=O)c(C(=O)NCC3CCCO3)cc2c1 (stereo unspecified)	-7	11	82*[inhibitor]	94	99	-2	101	-6	98
COc1ccc(-c2nsc3c(N4CCN(S(=O)(=O)c5ccccc5F)CC4)ncnc23)cc1	-14	11	71*[inhibitor]	80	78	-16	101	-5	100
CCOc1ccccc1C(=O)Nc1ccccc1O	-7	5	78*[inhibitor]	74	108	11	105	5	103
CC(OC(=O)c1ccccc1NCCO)C(=O)NC1CCCCC1C (stereo unspecified)	.	13	.	.	122	-1	.	.	.
C1CCCCCC(NCCN2CCNCC2)CCCCC1	22	2	105	158*	.	-3	142	19	100
CN(C)C(=O)c1ccc(Oc2ccc(C(=O)N(C)C)cc2)cc1	-14	9	66*[inhibitor]	75	102	-14	100	-1	100

Screening results (PubChem)
